# pKi: −log10 of the molar value. Calls of active or inactive are those of the source. No cut-off for these calls is given here. Numbered stars: 1 amine (or outer) side, 2 acyl side, 3 side chain; on linkers, the order of the positions; unused ones are H or OH. Bridge positions count the residues as written; N and C are the ends. Square brackets hold non-standard residues; d marks the D form. Peptide text beside a SMILES is read from it. * marks the point of attachment. X2 = O=C(O)CN1CCN(CC(=O)O)CCN(CC(=O)NCCN2C(=O)CC(*)C2=O)CC1; X1 = NC(=O)[C@H]1CC[C@H](CN2C(=O)CC(*)C2=O)CC1; Succinimide(1-Et,3-yl) = CCN1C(=O)CC(*)C1=O; βAsp = O=C(O)[C@H](CC(=O)[*:2])N[*:1]
# What was measured:
# Integrin alpha-V/beta-3 [1] = target: T1, Integrin alpha-V/beta-3 (Homo sapiens, UniProt P05106+P06756); experiment: Allosteric activation of integrin alphaVbeta3 receptor in human MSR3 […] assessed as increase in anti-beta3 LIBS integrin antibody AP5 binding at 500 uM incubated for 90 mins by flow cytometry; assay type: cell-based; conditions: 1.5 h
# Integrin alpha-V/beta-3 [2] = target: T1, Integrin alpha-V/beta-3; experiment: Binding affinity to integrin alphaVbeta3 receptor in human MSR3 cell membranes incubated for 2 hrs by Tr-NOESY NMR spectroscopy
# Integrin alpha-V/beta-3 [3] = target: T1, Integrin alpha-V/beta-3; experiment: Binding affinity to integrin alphaVbeta3 receptor in human MSR3 cell membranes assessed as change in STD spectra incubated for 2 hrs by NMR spectroscopy relative to untreated control
# In short: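 Saturation transfer difference NMR used ligand at 1 mM with native membranes prepared from MSR3 melanoma cells (75-125 x10^6 cells). These cells express high αvβ3, as checked by FACS. Ligand protons nearest the receptor were identified from transferred saturation.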
# Integrin alpha-V/beta-3 [4] = target: T1, Integrin alpha-V/beta-3; experiment: Binding affinity to human integrin alphaVbeta3 receptor using acetyl-CisoDGRCGVRSSSRTPSDKY-bio probe and streptavidin-peroxidase conjugate incubated for 3 hrs by competitive binding assay; assay type: protein-complex assay
# In short: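 Ki reported with its standard error from several independent experiments, each run in duplicate. Groups were compared by one-way ANOVA with Dunnett's post-test.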
# Integrin alpha-V/beta-3 [5] = target: T1, Integrin alpha-V/beta-3; experiment: Allosteric activation of integrin alphaVbeta3 receptor in human MSR3 […] assessed as increase in anti-beta3 LIBS integrin antibody AP5 binding at 5 uM incubated for 90 mins by flow cytometry; assay type: cell-based; conditions: 1.5 h
# Integrin alpha-V/beta-3 [6] = target: T1, Integrin alpha-V/beta-3; experiment: Binding affinity to integrin alphaVbeta3 receptor in EDTA pre-treated human MSR3 cell membranes incubated for 2 hrs by NMR spectroscopy
# In short: (§1)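 Ligand (1 mM) NMR-observed with native membranes prepared from human melanoma MSR3 cells (75-125 x10^6 cells), whose high αvβ3 expression was confirmed by FACS. Line 1 used saturation transfer difference (STD) to map the ligand protons closest to the receptor. Line 2 used transferred NOE, comparing NOEs with and without membranes.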
# Integrin alpha-V/beta-3 [7] = target: T1, Integrin alpha-V/beta-3; experiment: Binding affinity to integrin alphaVbeta3 receptor in EDTA pre-treated human MSR3 cell membranes incubated for 2 hrs by Tr-NOESY NMR spectroscopy; in short: as §1
# Integrin alpha-V/beta-3 [8] = target: T1, Integrin alpha-V/beta-3; experiment: Allosteric activation of integrin alphaVbeta3 receptor in human MSR3 […] assessed as increase in monoclonal antibody LM609 binding at 500 uM incubated for 90 mins by flow cytometry; assay type: cell-based; conditions: 1.5 h
Activity (Integrin alpha-V/beta-3 [1]),pKi (Integrin alpha-V/beta-3 [4]),Structure (SMILES),other results
Not Active,–,N=C(N)NCCC[C@@H]1NC(=O)CNC(=O)C[C@@H](C(=O)O)NC(=O)CNC(=O)[C@H](CS)NC(c2ccccc2)C(=O)NC1=O (stereo not given in full),–
Not Active,–,N=C(N)NCCC[C@@H]1NC(=O)CNC(=O)C[C@@H](C(=O)O)NC(=O)[C@H](CS)NCC(=O)NC(=O)C(c2ccccc2)NC1=O (stereo not given in full),–
Not Active,7.58,"CCN1C(=O)CC(SC[C@@H]2NC(=O)CNC(=O)[C@H](CCCNC(=N)N)NC(=O)CNC(=O)C[C@@H](C(=O)O)NC(=O)CNC2=O)C1=O (stereo not given in full) (GRGC(Succinimide(1-Et,3-yl))GD-OH; lactam N-6)",Activity (Integrin alpha-V/beta-3 [2]): > 50%; Activity (Integrin alpha-V/beta-3 [3]): > 50%; Activity (Integrin alpha-V/beta-3 [5]): Not Active
Not Active,7.67,N=C(N)NCCC[C@@H]1NC(=O)CNC(=O)C[C@@H](C(=O)O)NC(=O)CNC(=O)[C@H](CSC2CC(=O)N(CCNC(=O)CN3CCN(CC(=O)O)CCN(CC(=O)O)CC3)C2=O)NC(=O)CNC1=O (stereo not given in full) (GRGC(X2)GD-OH; lactam N-6),Activity (Integrin alpha-V/beta-3 [5]): Not Active
Not Active,–,N=C(N)NCCC[C@@H]1NC(=O)CNC(=O)C[C@@H](C(=O)O)NC(=O)[C@H](CS)NC(=O)CNC1=O (GRGCD-OH; lactam N-5),–
Not Active,–,N=C(N)NCCC[C@@H]1NC(=O)CNC(=O)C[C@@H](C(=O)O)NC(=O)CNC(=O)[C@H](CS)NC(=O)CNC1=O (GRGCGD-OH; lactam N-6),Activity (Integrin alpha-V/beta-3 [8]): Not Active
Not Active,–,N=C(N)NCCC[C@@H]1NC(=O)CNC(=O)C[C@@H](C(=O)O)NC(=O)[C@H](CS)NC(=O)CNC(=O)CNC1=O (GRGGCD-OH; lactam N-6),–
–,–,N=C(N)NCCC[C@@H]1NC(=O)CNC(=O)[C@H](CC(=O)O)NC(=O)[C@@H](N)CSSC[C@@H](C(=O)O)NC1=O (H-CDGRC-OH; disulfide 1-5),Activity (Integrin alpha-V/beta-3 [2]): inactive; Activity (Integrin alpha-V/beta-3 [3]): inactive
Not Active,–,N=C(N)NCCC[C@@H]1NC(=O)CNC(=O)C[C@@H](C(=O)O)NC(=O)[C@@H](N)CSSC[C@@H](C(=O)O)NC1=O (H-C[βAsp]GRC-OH; disulfide 1-5),–
–,8.20,N=C(N)NCCC[C@@H]1NC(=O)[C@H](CS)NC(=O)[C@@H](Cc2ccccc2)NC(=O)[C@H](CC(=O)O)NC(=O)CNC1=O (cyclo(RGD[dF]C)),–

Structure (SMILES),Activity (Integrin alpha-V/beta-3 [1]),pKi (Integrin alpha-V/beta-3 [4]),other results
N=C(N)NCCC[C@@H]1NC(=O)CNC(=O)C[C@@H](C(=O)O)NC(=O)CNC(=O)[C@H](CSC2CC(=O)N(C[C@H]3CC[C@H](C(N)=O)CC3)C2=O)NC(=O)CNC1=O (stereo not given in full) (GRGC(X1)GD-OH; lactam N-6),Not Active,7.70,Activity (Integrin alpha-V/beta-3 [2]): > 50%; Activity (Integrin alpha-V/beta-3 [3]): > 50%; Activity (Integrin alpha-V/beta-3 [6]): inactive; Activity (Integrin alpha-V/beta-3 [7]): inactive; Activity (Integrin alpha-V/beta-3 [5]): Not Active
